Published values from different studies.
Target: Serine/threonine-protein kinase SIK1 (SIK1, Homo sapiens, UniProt P57059)

The remaining activity of Cc1ccc(C(=O)Nc2ccc(CN3CCN(C)CC3)c(C(F)(F)F)c2)cc1C#Cc1cnc2cccnn12 is reported as 57% (enzyme activity; inhibitor; 23.5 nM).
O=C(Nc1cnn(-c2csc(C(=O)NC3COC3)c2)c1)Nc1c(F)cccc1Cl has a remaining activity of 98.3% (enzyme activity; inhibitor; 5 µM).
For CN(c1nccc(-c2cnn3ncccc23)n1)C1CC1, the remaining binding was 100% (binding; 1 µM).
With CC(C)(C)c1nc2c(s1)c1nc(N)ncc1c1ccc(NS(=O)(=O)c3c(F)cccc3F)c(F)c12 the remaining activity was 90% (enzyme activity; inhibitor; radiometric; 1 µM).
For O=C(Nc1cnn(-c2csc(C(=O)NC3COC3)c2)c1)Nc1ccccc1Cl, the remaining activity was 102% (enzyme activity; inhibitor; 5 µM).
COc1cc(Cl)c(C(=O)N[C@@H](CN[C@H]2CC[C@@H](N)CC2)Cc2ccc(C#N)cc2)cc1-c1ccc(CN[C@H](C)c2ccc(C)cc2)o1 gave a remaining activity of 97% (enzyme activity; inhibitor; 1 µM).
With CC(C)(C)c1nc(-c2cccc(NS(=O)(=O)c3c(F)cccc3F)c2F)c(-c2ccnc(N)n2)s1 the remaining activity was 98% (enzyme activity; inhibitor; radiometric; 1 µM).
CCN1CCN(Cc2ccc(NC(=O)c3ccc(C)c(Oc4ccnc5[nH]ccc45)c3)cc2C(F)(F)F)CC1 gave an inhibition of -51.3% (target engagement in cells; inhibitor; chemoproteomics; Huh-7; 1 µM).
Cc1cnc(NC2CCOCC2)nc1-n1cnc(C(=O)NC(CN)c2cc(F)cc(Cl)c2)c1 (centres unmarked) has a remaining activity of 109% (enzyme activity; inhibitor; radiometric; 1 µM).
CC(C)(O)[C@H]1CC[C@H](Nc2ccc3ncc(-c4cccc(C(F)(F)F)c4)n3n2)CC1 gave a remaining activity of 62.8% (enzyme activity; inhibitor; 1 µM).
With Cc1cnn2ncc(-c3ccnc(N(C)C)n3)c2c1 the remaining binding was 100% (binding; 1 µM).
For Cc1ccc(Nc2nccc(N(C)c3ccc4c(C)n(C)nc4c3)n2)cc1S(N)(=O)=O, the inhibition was 13% (enzyme activity; inhibitor; 0.3 µM).
CN(CCCC(F)(F)F)c1nccc(-c2cnn3ncccc23)n1 has a remaining binding of 100% (binding; 1 µM).
Cc1cc(NC(=O)c2cccc3cc(-c4cccc5[nH]nc(N)c45)ccc23)ccc1F has an activity vs control of 103% (enzyme activity; inhibitor; 0.1 µM).
